Assay results from ChEMBL document CHEMBL1154414, “In vitro and in vivo activities of T-705 against arenavirus and bunyavirus infections” (Antimicrob Agents Chemother, 2007).
Calls of active or inactive are those of the source. The rule behind the calls is not given here.

Key:
Punta Toro virus [1] = experiment: Antiviral activity against 500 PFU Punta Toro virus Adames infected C57BL/6 mouse assessed as mean viral titer per 0.1 mL of serum at 75 mg/kg, po twice daily administered 4 hrs before viral challenge measured on day 4 of viral infection; type: functional
Method in brief: (§1)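 Mice were infected subcutaneously with PTV and dosed by oral gavage twice daily; 5 per group (10 placebo) were killed on day 3 or 4. Liver homogenate or serum was serially diluted onto triplicate LLC-MK2 monolayers, and CPE was read 6–8 days later. 50% endpoints gave log10 CCID50 per 0.1 g liver or 0.1 ml serum. Detection range was 2.8–9.5; undetectable samples were assigned <2.8.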

Punta Toro virus [2] = experiment: Antiviral activity against Punta Toro virus Adames infected Syrian golden hamster assessed as animals with detectable virus level in serum at 60 mg/kg, po twice daily administered 4 hrs before viral challenge measured on day 4 of viral infection; type: functional
Pichinde virus [3] = experiment: Antiviral activity against Pichinde virus An 4763 infected Syrian golden hamster assessed as mean viral titer per 0.1 mL of serum at 30 mg/kg, po twice daily for 7 days administered 4 hrs before viral-challenge measured on day 7 of viral infection; type: functional
Punta Toro virus [4] = experiment: Antiviral activity against 500 PFU Punta Toro virus Adames infected C57BL/6 mouse assessed as animals with detectable virus level in serum at 50 mg/kg, po twice daily administered 4 hrs before viral challenge measured on day 4 of viral infection; type: functional
Method in brief: (§2)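 T-705 was suspended in 0.4% carboxymethylcellulose and given by oral gavage twice daily. Mice were infected subcutaneously with PTV. Five mice per group (10 placebo) were sacrificed on day 3 or 4. Liver homogenate or serum was serially diluted onto triplicate LLC-MK2 monolayers, and CPE was read at 6–8 days. The detection limit was 2.8 log10 CCID50 per 0.1 g liver or 0.1 ml serum.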

Pichinde virus [5] = experiment: Antiviral activity against Pichinde virus An 4763 infected Syrian golden hamster assessed as animals with detectable virus level in serum at 15 mg/kg, po twice daily for 7 days administered 4 hrs before viral-challenge measured on day 7 of viral infection; type: functional
Method in brief: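 Hamsters (groups of 15, placebo 25-30) were dosed orally by gavage twice daily (drug suspended in 0.4% CMC) after bilateral intraperitoneal challenge with 65 PFU. Five per group were killed on day 7. Liver homogenate or serum was serially diluted onto triplicate B-SC-1 wells, CPE was read at 6-8 days, and the 50% endpoint was taken. Range was 2.8-9.5 log10 CCID50/0.1 g or 0.1 ml, with undetectable assigned <2.8.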

Pichinde virus [6] = experiment: Antiviral activity against Pichinde virus An 4763 infected Syrian golden hamster assessed as survival at 60 mg/kg, po twice daily for 7 days administered 4 hrs before viral-challenge; type: functional
Punta Toro virus [7] = experiment: Antiviral activity against 500 PFU Punta Toro virus Adames infected C57BL/6 mouse assessed as mean viral titer per 0.1 mL of serum at 50 mg/kg, po twice daily administered 4 hrs before viral challenge measured on day 4 of viral infection; type: functional; method in brief: as §1
Punta Toro virus [8] = experiment: Antiviral activity against Punta Toro virus Adames assessed as reduction of 1 log10 unit viral titer yields after 3 to 5 days; type: functional
Punta Toro virus [9] = experiment: Antiviral activity against 500 PFU Punta Toro virus Adames infected C57BL/6 mouse assessed as animals with detectable virus level in serum at 200 mg/kg, po twice daily administered 4 hrs before viral challenge measured on day 4 of viral infection; type: functional; method in brief: as §2
Pichinde virus [10] = experiment: Antiviral activity against Pichinde virus An 4763 infected Syrian golden hamster assessed as animals with detectable virus level in serum at 30 mg/kg, po twice daily for 7 days administered 4 hrs before viral-challenge measured on day 7 of viral infection; type: functional
Pichinde virus [11] = experiment: Antiviral activity against Pichinde virus An 4763 infected Syrian golden hamster assessed as mean day of death at 30 mg/kg, po twice daily for 7 days administered 4 hrs before viral-challenge; type: functional
Punta Toro virus [12] = experiment: Antiviral activity against 500 PFU Punta Toro virus Adames infected C57BL/6 mouse assessed as survival at 25 mg/kg, po twice daily for 5 days administered 4 hrs before viral challenge; type: functional, organism-based; parameters: dose 25 mg/kg
Method in brief: (§3)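 PTV was inoculated subcutaneously into mice in groups of 15 (25–30 placebo). Dosing was by oral gavage twice daily for 5–7 days, with T-705 suspended in 0.4% CMC and ribavirin in saline. Remaining animals were observed 21–28 days for survival and day of death. Test doses had first been checked for tolerance in uninfected animals.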

Punta Toro virus [13] = experiment: Antiviral activity against 500 PFU Punta Toro virus Adames infected C57BL/6 mouse assessed as animals with detectable virus level in serum at 25 mg/kg, po twice daily administered 4 hrs before viral challenge measured on day 4 of viral infection; type: functional; method in brief: as §2
Pichinde virus [14] = experiment: Antiviral activity against Pichinde virus An 4763 infected Syrian golden hamster assessed as […] survival administered po twice daily for 7 days administered 4 hrs before viral-challenge; type: functional, organism-based
Punta Toro virus [15] = experiment: Antiviral activity against 500 PFU Punta Toro virus Adames infected C57BL/6 mouse assessed as mean viral titer per 0.1 g of liver at 75 mg/kg, po administered 4 hrs before viral challenge measured on day 4 of viral infection; type: functional; method in brief: as §1
Punta Toro virus [16] = experiment: Antiviral activity against 500 PFU Punta Toro virus Adames infected C57BL/6 mouse assessed as mean serum ALT levels at 100 mg/kg, po twice daily administered 4 hrs before viral challenge measured on day 4 of viral infection; type: functional
Method in brief: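 Subcutaneous PTV infection was followed by oral gavage twice daily with drug suspended in 0.4% CMC. Serum was collected from 5 sacrificed mice per group (10 placebo) on day 3 or 4. ALT activity was measured by kinetic assay, and sham-infected mice set the baselines.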

Punta Toro virus [17] = experiment: Antiviral activity against 500 PFU Punta Toro virus Adames infected C57BL/6 mouse assessed as mean day of death at 10 mg/kg, po twice daily for 5 days administered 4 hrs before viral challenge; type: functional
Method in brief: (§4)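 Groups of 15 mice (25–30 placebo) were inoculated subcutaneously with PTV. Drug in 0.4% carboxymethylcellulose was given by oral gavage twice daily.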

Punta Toro virus [18] = experiment: Antiviral activity against 5000 PFU Punta Toro virus Adames infected C57BL/6 mouse assessed as survival at 30 mg/kg, po twice daily for 5 days 24 hrs post viral challenge; type: functional; method in brief: as §3
Punta Toro virus [19] = experiment: Antiviral activity against 5000 PFU Punta Toro virus Adames infected C57BL/6 mouse assessed as survival at 10 mg/kg, po twice daily for 5 days administered 24 hrs post viral challenge; type: functional; method in brief: as §3
Pichinde virus [20] = experiment: Antiviral activity against Pichinde virus An 4763 infected Syrian golden hamster assessed as animals with detectable virus level in serum at 60 mg/kg, po twice daily for 7 days administered 4 hrs before viral-challenge measured on day 7 of viral infection; type: functional
Punta Toro virus [21] = experiment: Antiviral activity against 500 PFU Punta Toro virus Adames infected C57BL/6 mouse assessed as animals with detectable virus level in liver at 5 mg/kg, po twice daily administered 4 hrs before viral challenge measured on day 3 of viral infection; type: functional; method in brief: as §2
Punta Toro virus [22] = experiment: Antiviral activity against 500 PFU Punta Toro virus Adames infected C57BL/6 mouse assessed as mean day of death at 50 mg/kg, po twice daily for 5 days administered 4 hrs before viral challenge; type: functional; method in brief: as §4
Punta Toro virus [23] = experiment: Antiviral activity against 500 PFU Punta Toro virus Adames infected C57BL/6 mouse assessed as protection against viral infection at 75 mg/kg, po twice daily for 5 to 7 days; type: functional; method in brief: as §3
Pichinde virus [24] = experiment: Antiviral activity against Pichinde virus An 4763 infected Syrian golden hamster assessed as survival at 20 mg/kg, po twice daily for 7 days administered 72 hrs post viral-challenge; type: functional

With NC(=O)c1nc(F)cnc1O [FAVIPIRAVIR] the log10CCID50 (Punta Toro virus [1]) was under 3.3, the Activity (Punta Toro virus [2]) was 20% and the log10CCID50 (Pichinde virus [3]) was under 5.2. The Activity (Punta Toro virus [4]) was 10%, the Activity (Pichinde virus [5]) was 80% and the Activity (Pichinde virus [6]) was 90%. It also gave a log10CCID50 (Punta Toro virus [7]) of under 3.1, an EC90 (Punta Toro virus [8]) of 20 µM and an Activity (Punta Toro virus [9]) of 0%. For the same compound, the Activity (Pichinde virus [10]) was 80%, the Activity (Pichinde virus [11]) was 12.5 days and the Activity (Punta Toro virus [12]) was “Active”. The Activity (Punta Toro virus [13]) was 20%, the Activity (Pichinde virus [14]) was “Dose-dependent effect” and the log10CCID50 (Punta Toro virus [15]) was under 2.8. It also gave an Activity (Punta Toro virus [16]) of 33 IU/L, an Activity (Punta Toro virus [17]) of 5 days and an Activity (Punta Toro virus [18]) of 90%. It also gave a survival at 10 mg/kg (Punta Toro virus [19]) of 40%, an Activity (Pichinde virus [20]) of 0% and an Activity (Punta Toro virus [21]) of 0%. The Activity (Punta Toro virus [22]) was over 21 days.

In the case of NC(=O)c1ncn([C@@H]2O[C@H](CO)[C@@H](O)[C@H]2O)n1 [RIBAVIRIN], the Activity (Punta Toro virus [23]) is reported as 100% and the Efficacy (Pichinde virus [24]) is reported as 60%.
